Published values collected from several papers.
Protocols differ between the studies behind these lines.

CN1CCC(COc2cnc(-c3cccc(Cn4nc(-c5cccc(C#N)c5)ccc4=O)c3)nc2)CC1
clearance (human, plasma; intravenous, single dose): ~3 mL/min/kg

C[C@@H](Oc1ccc(S(C)(=O)=O)cc1C(=O)N1C[C@@H]2C[C@]2(c2cc(C(F)(F)F)on2)C1)C(F)(F)F
CL/F (human, plasma; oral, 10 mg, single dose, fed): 73.1 mL/min

COc1ccc2c(c1)CN(C(=O)CCN1CCC(Cc3ccccc3)CC1)CC[S@@+]2[O-]
clearance (male human, plasma; intravenous, 0.4 mg/kg, healthy volunteers): 162 mL/min

N#Cc1cccc(-c2ccc3ncc(-c4cc(F)cc(F)c4)c(N4CCC(N)CC4)c3c2)c1O
clearance (human, plasma; intravenous, 50 µg): 85 mL/min

C=CC(=O)NC1CCN(c2ncc3ncnc(Nc4ccc(Oc5ccc6c(c5)ncn6C)c(C)c4)c3n2)CC1
clearance (male human, plasma; intravenous, 100 µg, single dose, healthy volunteers): 106 mL/min

CC(C)n1c(C2CCNCC2)nc2c([N+](=O)[O-])c(Br)c(Br)cc21
renal clearance (human, urine; oral, 75 mg, single dose): 13.7 mL/min

CC(C)C[C@H](NC(=O)[C@H](CC(C)C)NC(=O)[C@H](Cc1c[nH]c2ccccc12)NC(=O)[C@H](CCC(=O)O)NC(=O)[C@@H](NC(=O)[C@H](Cc1ccccc1)NC(=O)[C@H](CCC(=O)O)NC(=O)[C@H](CCCCNC(=O)COCCOCCNC(=O)COCCOCCNC(=O)CC[C@H](NC(=O)CCCCCCCCCCCCCCCCCCC(=O)O)C(=O)O)NC(=O)[C@H](C)NC(=O)[C@H](CCCCN)NC(=O)[C@H](CCCCN)NC(=O)[C@H](CCC(=O)O)NC(=O)[C@H](CC(=O)O)NC(=O)[C@H](CC(C)C)NC(=O)[C@H](Cc1ccc(O)cc1)NC(=O)[C@H](CCCCN)NC(=O)[C@H](CO)NC(=O)[C@H](Cc1ccc(O)cc1)NC(=O)[C@H](CC(=O)O)NC(=O)[C@H](CO)NC(=O)[C@@H](NC(=O)[C@H](Cc1ccccc1)NC(=O)[C@@H](NC(=O)CNC(=O)[C@H](CCC(N)=O)NC(=O)C(C)(C)NC(=O)[C@@H](N)Cc1c[nH]cn1)[C@@H](C)O)[C@@H](C)O)C(C)C)C(=O)N[C@@H](CCC(=O)O)C(=O)NCC(=O)NCC(=O)N1CCC[C@H]1C(=O)N[C@@H](CO)C(=O)N[C@@H](CO)C(=O)NCC(N)=O
CL/F (human, plasma; subcutaneous, 16 mg, multiple doses, once daily, steady state, patients): 0.333 mL/min

CN(C)C(=O)c1cc2cnc(Nc3ccc(N4CCNCC4)cn3)nc2n1C1CCCC1
CL/F (human, plasma; oral, multiple doses, steady state, patients): 343 mL/min

OC[C@H]1O[C@@H](c2cc(Cc3ccc(C4CC4)cc3)c(Cl)c3c2CCO3)[C@H](O)[C@@H](O)[C@@H]1O
CL/F (human, plasma; oral, 0.3 mg, single dose, fed, healthy volunteers): 173 mL/min

COc1ccc(F)cc1C(=O)NCc1ccc(-c2nn([C@@H](C)C(F)(F)F)c(N)c2C(N)=O)cc1
renal clearance (male human, urine; oral, 200 mg): 4.83 mL/min
